Measured values taken from ChEMBL document CHEMBL1148511, “Novel 5-azaindole factor VIIa inhibitors” (Bioorg Med Chem Lett, 2006).

Key:
[1] = biological target: Coagulation factor VII and X (Homo sapiens) (UniProt P00742+P08709); assay: Selectivity for F7a/TF over F10a; format: protein assay
Procedure, shortened: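 Reactions were started with pNA substrate at Km and read as A405 over time. Ki was fitted with the Morrison tight-binding equation.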

[2] = biological target: Coagulation factor VII/tissue factor (Homo sapiens) (UniProt P08709+P13726); assay: Selectivity for F7a/TF over trypsin; format: protein-complex assay
Procedure, shortened: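 Trypsin (10 nM) was tested without CaCl2, using Tosyl-Gly-Pro-Lys-pNA at Km. Readout was kinetic A405, and Ki was fitted with the Morrison tight-binding equation.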

[3] = biological target: Thrombin and coagulation factor VII (Homo sapiens) (UniProt P00734+P08709); assay: Selectivity for F7a/TF over F2a; format: protein assay
Procedure, shortened: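 FVIIa (7 nM) with soluble tissue factor (11 nM) was run in 1.5 mM EDTA. Thrombin (12.7 nM) was run in 1 mM EDTA with Tosyl-Gly-Pro-Lys-pNA at Km. Hydrolysis was followed at 405 nm, and apparent Ki came from a Morrison equation fit.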

Coagulation factor VII = biological target: T1, Coagulation factor VII (Homo sapiens, UniProt P08709); assay: Binding affinity to F7a/TF complex; format: protein-complex assay
T1 sequence (P08709 whole entry): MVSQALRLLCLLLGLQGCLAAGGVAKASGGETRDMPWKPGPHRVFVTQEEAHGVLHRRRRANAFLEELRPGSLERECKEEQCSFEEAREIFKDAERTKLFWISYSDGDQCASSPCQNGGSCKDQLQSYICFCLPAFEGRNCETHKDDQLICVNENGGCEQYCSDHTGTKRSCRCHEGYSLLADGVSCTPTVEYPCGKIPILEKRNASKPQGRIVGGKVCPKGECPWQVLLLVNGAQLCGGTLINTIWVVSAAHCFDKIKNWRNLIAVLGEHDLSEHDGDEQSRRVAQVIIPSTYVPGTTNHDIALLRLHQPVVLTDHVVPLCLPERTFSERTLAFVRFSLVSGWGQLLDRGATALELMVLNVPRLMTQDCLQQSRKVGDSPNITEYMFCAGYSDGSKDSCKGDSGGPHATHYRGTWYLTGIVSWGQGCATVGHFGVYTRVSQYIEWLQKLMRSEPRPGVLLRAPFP

Coagulation factor X = Coagulation factor X (Homo sapiens, UniProt P00742); assay: Binding affinity to F10a
Chain of Coagulation factor X (P00742 41-179 limits assumed): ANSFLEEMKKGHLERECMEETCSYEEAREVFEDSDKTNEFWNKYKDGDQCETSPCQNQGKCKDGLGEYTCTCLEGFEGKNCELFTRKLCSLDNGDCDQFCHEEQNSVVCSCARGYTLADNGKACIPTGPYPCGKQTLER
Chain of Coagulation factor X (P00742 235-488 limits assumed): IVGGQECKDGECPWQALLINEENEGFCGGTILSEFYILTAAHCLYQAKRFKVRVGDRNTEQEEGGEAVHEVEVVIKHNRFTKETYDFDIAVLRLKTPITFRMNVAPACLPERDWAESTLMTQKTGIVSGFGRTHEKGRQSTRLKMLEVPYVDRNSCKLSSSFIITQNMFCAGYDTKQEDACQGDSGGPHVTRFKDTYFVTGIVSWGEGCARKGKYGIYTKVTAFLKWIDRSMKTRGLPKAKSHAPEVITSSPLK

Prothrombin = Prothrombin (Homo sapiens, UniProt P00734); assay: Binding affinity to F2a
[4] = Binding affinity to trypsin; set-up: species or system Homo sapiens

## O=C(NCc1cccc(-c2cccc(-c3cc4c[nH]ccc-4n3)c2O)c1)Nc1ccccc1Cl
[1]
  Ratio Ki: 2630
[2]
  Ratio Ki: 2630
[3]
  Ratio Ki: 2630

## O=C(NCc1cccc(-c2cccc(-c3cc4c[nH]ccc-4n3)c2O)c1)Nc1ccccc1F
[1]
  Ratio Ki: 1930
[2]
  Ratio Ki: 2630
[3]
  Ratio Ki: 2460
Coagulation factor VII
  Ki: 0.057 µM

## O=C(NCc1cccc(-c2cccc(-c3cc4c[nH]ccc-4n3)c2O)c1)C(CO)c1cccnc1 (configuration not stated)
[1]
  Ratio Ki: 149
[2]
  Ratio Ki: 34
[3]
  Ratio Ki: 107
Coagulation factor VII
  Ki: 0.61 µM

## O=C(NCc1cccc(-c2cccc(-c3cc4c[nH]ccc-4n3)c2O)c1)Nc1ccccc1
[1]
  Ratio Ki: 1010
[2]
  Ratio Ki: 2030
[3]
  Ratio Ki: 2110
Coagulation factor VII
  Ki: 0.0615 µM

## O=C(NCc1cccc(-c2cccc(-c3cc4c[nH]ccc-4n3)c2O)c1)Nc1cccs1
[1]
  Ratio Ki: 600
[2]
  Ratio Ki: 538
[3]
  Ratio Ki: 938

## COc1ccc(NC(=O)NCc2cccc(-c3cccc(-c4cc5c[nH]ccc-5n4)c3O)c2)c(OC)c1
[1]
  Ratio Ki: 2640
[2]
  Ratio Ki: 5000
[3]
  Ratio Ki: 3180
Coagulation factor VII
  Ki: 0.028 µM

## COc1cccc(NC(=O)NCc2cccc(-c3cccc(-c4cc5c[nH]ccc-5n4)c3O)c2)c1
[1]
  Ratio Ki: 1600
[2]
  Ratio Ki: 1500
[3]
  Ratio Ki: 1500
Coagulation factor VII
  Ki: 0.1 µM

## O=C(NCCc1ccccc1)NCc1cccc(-c2cccc(-c3cc4c[nH]ccc-4n3)c2O)c1
[1]
  Ratio Ki: 417
[2]
  Ratio Ki: 96
[3]
  Ratio Ki: 174
Coagulation factor VII
  Ki: 0.27 µM

## COc1ccc(NC(=O)NCc2cccc(-c3cccc(-c4cc5c[nH]ccc-5n4)c3O)c2)cc1
[1]
  Ratio Ki: 705
[2]
  Ratio Ki: 1590
[3]
  Ratio Ki: 1020
Coagulation factor VII
  Ki: 0.088 µM

## O=C(NCc1cccc(-c2cccc(-c3cc4c[nH]ccc-4n3)c2O)c1)Nc1ccccn1
[1]
  Ratio Ki: 67
[2]
  Ratio Ki: 56
[3]
  Ratio Ki: 56
Coagulation factor VII
  Ki: 2.7 µM

## O=C(NCc1cccc(-c2cccc(-c3cc4c[nH]ccc-4n3)c2O)c1)Nc1ccc(F)cc1
[1]
  Ratio Ki: 382
[2]
  Ratio Ki: 1360
[3]
  Ratio Ki: 1360
Coagulation factor VII
  Ki: 0.11 µM

## O=C(NCc1cccc(-c2cccc(-c3cc4c[nH]ccc-4n3)c2O)c1)Nc1ccc(C(=O)O)cc1
[1]
  Ratio Ki: 966
[2]
  Ratio Ki: 1100
[3]
  Ratio Ki: 2240
Coagulation factor VII
  Ki: 0.058 µM

## O=C(NCc1cccc(-c2cccc(-c3cc4c[nH]ccc-4n3)c2O)c1)Nc1cccc(F)c1
[1]
  Ratio Ki: 923
[2]
  Ratio Ki: 1150
[3]
  Ratio Ki: 1150
Coagulation factor VII
  Ki: 0.13 µM

## CC(=O)c1ccc(NC(=O)NCc2cccc(-c3cccc(-c4cc5c[nH]ccc-5n4)c3O)c2)cc1
[1]
  Ratio Ki: 789
[2]
  Ratio Ki: 495
[3]
  Ratio Ki: 305

## O=C(NCc1cccc(-c2cccc(-c3cc4c[nH]ccc-4n3)c2O)c1)C(O)c1ccccc1 (configuration not stated)
[1]
  Ratio Ki: 80
[2]
  Ratio Ki: 57
[3]
  Ratio Ki: 68
Coagulation factor VII
  Ki: 0.85 µM

## O=C(NCc1cccc(-c2cccc(-c3cc4c[nH]ccc-4n3)c2O)c1)Nc1ccc(F)cc1F
[1]
  Ratio Ki: 1700
[2]
  Ratio Ki: 1500
[3]
  Ratio Ki: 1200
Coagulation factor VII
  Ki: 0.1 µM

## O=C(NCc1cccc(-c2cccc(-c3cc4c[nH]ccc-4n3)c2O)c1)Nc1cc(F)cc(F)c1
[1]
  Ratio Ki: 181
[2]
  Ratio Ki: 181
[3]
  Ratio Ki: 181
Coagulation factor VII
  Ki: 0.83 µM

## O=C(Cc1c(F)cccc1F)NCc1cccc(-c2cccc(-c3cc4c[nH]ccc-4n3)c2O)c1
[1]
  Ratio Ki: 10
[2]
  Ratio Ki: 16
[3]
  Ratio Ki: 16
Coagulation factor VII
  Ki: 9.5 µM

## NC(=O)NCc1cccc(-c2cccc(-c3cc4c[nH]ccc-4n3)c2O)c1
Coagulation factor X
  Ki: 125 µM
Prothrombin
  Ki: 71.5 µM
[4]
  Ki: 46.5 µM

## CC(=O)c1cccc(NC(=O)NCc2cccc(-c3cccc(-c4cc5c[nH]ccc-5n4)c3O)c2)c1
[1]
  Ratio Ki: 2170
[2]
  Ratio Ki: 2170
[3]
  Ratio Ki: 2000
Coagulation factor VII
  Ki: 0.06 µM

## O=C(NCc1cccc(-c2cccc(-c3cc4c[nH]ccc-4n3)c2O)c1)C(CO)c1ccccc1 (configuration not stated)
[1]
  Ratio Ki: 136
[2]
  Ratio Ki: 57
[3]
  Ratio Ki: 470
Coagulation factor VII
  Ki: 0.22 µM

## O=C(NCCc1cccs1)NCc1cccc(-c2cccc(-c3cc4c[nH]ccc-4n3)c2O)c1
[1]
  Ratio Ki: 429
[2]
  Ratio Ki: 120
[3]
  Ratio Ki: 169

## O=C(Cc1ccccc1)NCc1cccc(-c2cccc(-c3cc4c[nH]ccc-4n3)c2O)c1
[1]
  Ratio Ki: 46
[2]
  Ratio Ki: 26
[3]
  Ratio Ki: 24

## CN1CCN(C(=O)NCc2cccc(-c3cccc(-c4cc5c[nH]ccc-5n4)c3O)c2)CC1
[1]
  Ratio Ki: 1
[2]
  Ratio Ki: 1
[3]
  Ratio Ki: 1
Coagulation factor VII
  Ki: 130 µM

## O=C(NCc1cccc(-c2cccc(-c3cc4c[nH]ccc-4n3)c2O)c1)Nc1c(F)cccc1F
[1]
  Ratio Ki: 2700
[2]
  Ratio Ki: 2180
[3]
  Ratio Ki: 3940
Coagulation factor VII
  Ki: 0.033 µM

## O=C(NCc1cccc(-c2cccc(-c3cc4c[nH]ccc-4n3)c2O)c1)N(O)Cc1ccccc1
[1]
  Ratio Ki: 653
[2]
  Ratio Ki: 375
[3]
  Ratio Ki: 750
Coagulation factor VII
  Ki: 0.072 µM

## CCCCCNC(=O)NCc1cccc(-c2cccc(-c3cc4c[nH]ccc-4n3)c2O)c1
[1]
  Ratio Ki: 388
[2]
  Ratio Ki: 181
[3]
  Ratio Ki: 343
Coagulation factor VII
  Ki: 0.335 µM

## O=C(NCc1cccc(-c2cccc(-c3cc4c[nH]ccc-4n3)c2O)c1)Nc1ccsc1
[1]
  Ratio Ki: 623
[2]
  Ratio Ki: 1150
[3]
  Ratio Ki: 769

## O=C(NCc1cccc(-c2cccc(-c3cc4c[nH]ccc-4n3)c2O)c1)Nc1cccnc1
[1]
  Ratio Ki: 635
[2]
  Ratio Ki: 935
[3]
  Ratio Ki: 968
Coagulation factor VII
  Ki: 0.155 µM

## O=C(NCc1cccc(-c2cccc(-c3cc4c[nH]ccc-4n3)c2O)c1)Nc1ccc(F)c(F)c1
[1]
  Ratio Ki: 455
[2]
  Ratio Ki: 455
[3]
  Ratio Ki: 455
Coagulation factor VII
  Ki: 0.33 µM

## N=C(N)c1ccc2[nH]c(-c3cccc(-c4cc(CNC(N)=O)ccc4O)c3O)nc2c1
[4]
  Ki: 3.6 µM

## O=C(NCc1cccc(-c2cccc(-c3cc4c[nH]ccc-4n3)c2O)c1)N1CCCC1
[1]
  Ratio Ki: 3
[2]
  Ratio Ki: 9
[3]
  Ratio Ki: 5
Coagulation factor VII
  Ki: 17 µM

## COc1ccccc1NC(=O)NCc1cccc(-c2cccc(-c3cc4c[nH]ccc-4n3)c2O)c1
[1]
  Ratio Ki: 1720
[2]
  Ratio Ki: 3190
[3]
  Ratio Ki: 3190
Coagulation factor VII
  Ki: 0.047 µM
